Laboratory results published in publication PMC7787347 (Journal of medicinal chemistry, 2018).
Entries after “also recorded” stand apart in the source; their conditions may differ.

How the values were obtained:
[1] = system: SW480; details: read-out: MTs IC50 ± SD SW480; Wnt/β-catenin hyperactive, 72 h; cited from earlier work
[2] = system: HCT116; details: read-out: MTs IC50 ± SD HCT116; Wnt/β-catenin hyperactive, 72 h; cited from earlier work
[3] = system: MDA-MB-231; details: read-out: MTs IC50 ± SD MDA-MB-231; Wnt/β-catenin hyperactive, 72 h; cited from earlier work
[4] = system: A549; details: read-out: MTs IC50 ± SD normal Wnt A549, 72 h; cited from earlier work
[5] = system: MDA-MB-231 cells; details: cited from earlier work
[6] = system: β-catenin; details: in words; cited from earlier work
[7] = system: BCL9 HD2 domain; details: in words; cited from earlier work
[8] = system: Axin2, LEF1, cyclin D1 mRNA in SW480 cells; experiment: qPCR of Wnt target gene mRNA expression; assay type: cell-based, human; details: 24 h, in words
[9] = system: cyclin D1, c-myc, active β-catenin (ABC), total β-catenin in SW480 cells; experiment: Western blot of protein expression; assay type: cell-based; details: 24 h, in words
[10] = target: T1, β-catenin/BCL9 PPI (Homo sapiens, UniProt P35222); experiment: AlphaScreen competitive inhibition assay, β-catenin/BCL9 PPI; assay type: binding; details: in words
T1 sequence (P35222 1-781): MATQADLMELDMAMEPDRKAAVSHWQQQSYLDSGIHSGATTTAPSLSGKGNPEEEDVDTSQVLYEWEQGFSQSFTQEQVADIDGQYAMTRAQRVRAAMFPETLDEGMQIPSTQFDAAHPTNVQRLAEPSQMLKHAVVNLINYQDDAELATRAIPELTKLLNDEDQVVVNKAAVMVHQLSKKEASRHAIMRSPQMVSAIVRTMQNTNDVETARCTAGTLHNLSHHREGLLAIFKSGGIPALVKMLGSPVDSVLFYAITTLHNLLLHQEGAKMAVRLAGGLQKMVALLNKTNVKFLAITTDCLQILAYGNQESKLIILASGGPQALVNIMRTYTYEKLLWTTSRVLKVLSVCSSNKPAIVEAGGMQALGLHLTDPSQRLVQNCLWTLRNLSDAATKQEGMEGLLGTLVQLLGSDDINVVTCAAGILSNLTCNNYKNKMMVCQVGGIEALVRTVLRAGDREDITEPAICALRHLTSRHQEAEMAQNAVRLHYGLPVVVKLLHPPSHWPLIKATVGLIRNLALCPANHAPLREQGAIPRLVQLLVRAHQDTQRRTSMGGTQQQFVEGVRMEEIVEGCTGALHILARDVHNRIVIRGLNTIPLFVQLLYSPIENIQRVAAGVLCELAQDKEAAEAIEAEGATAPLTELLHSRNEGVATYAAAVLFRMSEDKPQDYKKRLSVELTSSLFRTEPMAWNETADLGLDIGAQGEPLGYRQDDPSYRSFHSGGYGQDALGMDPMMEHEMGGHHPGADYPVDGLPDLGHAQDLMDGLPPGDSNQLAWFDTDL

[11] = target: T2, β-catenin/E-cadherin PPI (Homo sapiens, UniProt P35222); experiment: AlphaScreen selectivity assay, β-catenin/E-cadherin PPI; assay type: binding; details: for selectivity of BCL9/cadherin: ratio of Ki β-catenin/E-cadherin over Ki β-catenin/BCL9
T2 sequence (P35222 1-781): T1 sequence (P35222 1-781)

[12] = system: SW480 cells; experiment: LDH release cytotoxicity assay; assay type: cell-based; details: 4 h incubation, in words
Summary of the method: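 SW480 cells were seeded at 2 × 10^4 cells/well, held overnight at 37 °C, then exposed to various concentrations of test compound for 4 h. The culture supernatant was reacted with the commercial LDH kit reagents and read at 490 nm. Percent cytotoxicity was calculated from experimental, background and maximum LDH release. Run in triplicate.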

[13] = system: FOPFlash luciferase reporter (three mutant Tcf4 binding sites) in β-catenin activated HEK293 cells; experiment: FOPFlash luciferase reporter assay; assay type: cell-based; details: in words; for effect on FOPFlash luciferase reporter activity: β-catenin activated HEK293 cells
[14] = system: HCT116 cells; experiment: Cell-bound; assay type: in vitro ADME; details: 5 mL DMEM with 10% FBS
[15] = system: full-length β-catenin/full-length BCL9 PPI in HCT116 cell lysates; experiment: Co-IP in cell lysates; assay type: cell-based; details: 4 h incubation with HCT116 cell lysates, in words
[16] = system: β-catenin/BCL9 PPI in HCT116 cells; experiment: Co-IP in whole cells; assay type: cell-based; details: 24 h, in words
[17] = target: BCL9 (Homo sapiens) (UniProt O00512); details: cited from earlier work
BCL9 (Homo sapiens), sequence (O00512 whole entry): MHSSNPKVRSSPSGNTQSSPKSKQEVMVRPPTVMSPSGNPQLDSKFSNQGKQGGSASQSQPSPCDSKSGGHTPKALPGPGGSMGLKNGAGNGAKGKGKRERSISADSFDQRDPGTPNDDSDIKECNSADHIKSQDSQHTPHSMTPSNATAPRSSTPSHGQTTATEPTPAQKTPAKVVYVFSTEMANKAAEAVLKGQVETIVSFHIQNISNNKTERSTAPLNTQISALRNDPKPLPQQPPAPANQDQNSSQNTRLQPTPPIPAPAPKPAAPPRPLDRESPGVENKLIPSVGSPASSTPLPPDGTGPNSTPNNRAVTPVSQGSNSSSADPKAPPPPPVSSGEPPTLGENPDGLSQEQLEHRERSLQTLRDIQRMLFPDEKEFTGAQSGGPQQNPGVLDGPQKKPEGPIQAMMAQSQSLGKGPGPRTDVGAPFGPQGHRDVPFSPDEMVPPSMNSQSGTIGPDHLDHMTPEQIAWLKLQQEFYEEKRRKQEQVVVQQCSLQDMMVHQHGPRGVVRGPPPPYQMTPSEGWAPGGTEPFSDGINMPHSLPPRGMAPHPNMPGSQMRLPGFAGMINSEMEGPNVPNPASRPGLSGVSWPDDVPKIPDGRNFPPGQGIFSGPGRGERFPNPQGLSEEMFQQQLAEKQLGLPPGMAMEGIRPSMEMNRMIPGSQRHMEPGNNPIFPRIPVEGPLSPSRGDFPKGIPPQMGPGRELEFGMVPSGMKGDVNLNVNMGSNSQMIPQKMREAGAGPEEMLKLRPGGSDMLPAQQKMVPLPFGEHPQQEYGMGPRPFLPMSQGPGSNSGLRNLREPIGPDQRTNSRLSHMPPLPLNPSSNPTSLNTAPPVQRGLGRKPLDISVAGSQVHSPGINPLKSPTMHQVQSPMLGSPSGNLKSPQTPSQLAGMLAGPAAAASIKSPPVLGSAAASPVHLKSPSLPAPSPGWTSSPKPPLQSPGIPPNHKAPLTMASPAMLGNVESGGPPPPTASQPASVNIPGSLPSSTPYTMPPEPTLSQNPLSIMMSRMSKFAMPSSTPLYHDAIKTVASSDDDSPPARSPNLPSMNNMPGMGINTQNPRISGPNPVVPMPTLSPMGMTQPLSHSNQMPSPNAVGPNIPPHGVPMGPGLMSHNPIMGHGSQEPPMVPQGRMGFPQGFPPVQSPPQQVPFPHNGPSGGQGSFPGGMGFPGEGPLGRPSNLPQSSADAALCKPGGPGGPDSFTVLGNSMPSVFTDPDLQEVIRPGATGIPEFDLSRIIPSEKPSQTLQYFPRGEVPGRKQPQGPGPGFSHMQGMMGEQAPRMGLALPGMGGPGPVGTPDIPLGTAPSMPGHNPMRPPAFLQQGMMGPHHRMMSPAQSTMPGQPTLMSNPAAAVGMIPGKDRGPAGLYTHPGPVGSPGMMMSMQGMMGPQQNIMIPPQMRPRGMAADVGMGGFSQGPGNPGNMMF

| Molecule | mRNA expression of Wnt target genes Axin2, cyclin D1 and LEF1 [8] | mRNA expression of house-keeper gene HPRT [8] | level of E-cadherin-bound β-catenin (total β-catenin) [9] | level of the active form of β-catenin (ABC) [9] | protein expression levels of cyclin D1 and c-myc [9] | AlphaScreen biochemical inhibitory activity compared with 1 [10] | Ki [11] | selectivity of BCL9/cadherin [11] | effect on FOPFlash luciferase reporter activity [13] | other results |
| --- | --- | --- | --- | --- | --- | --- | --- | --- | --- | --- |
| Cl.Cl.O=C(Nc1ccc(O[C@H]2CCNC2)c(-c2ccc(F)cc2)c1)c1ccc(O[C@H]2CCNC2)c(-c2ccc(F)c(F)c2)c1 [Compound 1] |  |  |  |  |  |  |  |  |  | IC50 [1]: 3.5 ± 0.32 µM; IC50 [2]: 3.1 ± 0.83 µM; IC50 [3]: 2.3 ± 0.25 µM; IC50 [4]: 8.8 ± 0.62 µM; cell-bound concentration at 4 °C ([5]; 6 h incubation at 4 °C, 5 mL DMEM with 10% FBS): 1 nmol/million MDA-MB-231 cells; cell-bound concentration at 37 °C ([5]; 6 h incubation, 5 mL DMEM with 10% FBS, input concentration 2 μM): 6.7 nmol/million MDA-MB-231 cells; amount bound with the cell membrane by the nonspecific manner ([5]; MDA-MB-231 cells): 15%; binding with β-catenin in ITC [6]: bind with β-catenin; binding with BCL9 HD2 domain in ITC [7]: not the BCL9 HD2 domain |
| Cl.Cl.O=C(Nc1ccc(O[C@H]2CCNC2)c(-c2ccc(F)cc2)c1)c1ccc(O[C@H]2CCNC2)c(-c2ccc3ccsc3c2)c1 [Compound 3, 3-(Benzo[b]thiophen-6-yl)-N-(4′-fluoro-6-(((S)-pyrrolidin-3-yl)-oxy)-[1,1′-biphenyl]-3-yl)-4-(((S)-pyrrolidin-3-yl)oxy)benzamide Dihydrochloride] | dose-dependently inhibited | did not inhibit | no effect | inhibit the level of the active form of β-catenin (ABC) | significantly decreased |  |  |  |  |  |
| Cl.Cl.O=C(Nc1ccc(O[C@H]2CCNC2)c(-c2cccc(-c3nn[nH]n3)c2)c1)c1ccc(O[C@H]2CCNC2)c(-c2ccc(F)c(F)c2)c1 [Compound 27, 3′,4′-Difluoro-6-((S)-pyrrolidin-3-yloxy)-N-(6-((S)-pyrrolidin-3-yloxy)-3′-(2H-tetrazol-5-yl)-[1,1′-biphenyl]-3-yl)-[1,1′-biphenyl]-3-carboxamide Dihydrochloride] |  |  |  |  |  | comparable with that of 1 |  |  |  |  |
| Cl.Cl.O=C(Nc1ccc(O[C@@H]2CCNC2)c(-c2cccc(-c3nn[nH]n3)c2)c1)c1ccc(O[C@H]2CCNC2)c(-c2ccc(F)c(F)c2)c1 [Compound 29, 3′,4′-Difluoro-6-(((S)-pyrrolidin-3-yl)oxy)-N-(6-(((R)-pyrrolidin-3-yl)oxy)-3′-(2H-tetrazol-5-yl)-[1,1′-biphenyl]-3-yl)-[1,1′-biphenyl]-3-carboxamide Dihydrochloride] | dose-dependently inhibited | did not inhibit | no effect | inhibit the level of the active form of β-catenin (ABC) | significantly decreased |  | > 915 µM | >1900 fold | specific for the Wnt/β-catenin signaling pathway | cytotoxicity in LDH release assay [12]: did not exhibit cytotoxicity; also recorded: did not show cytotoxicity; effect on FOPFlash luciferase reporter activity up to 200 μM ([13]; up to the concentration of 200 μM): no effect; cell-bound concentration at 4 °C ([14]; 6 h incubation at 4 °C): 5.1 nmol/million HCT116 cells; cell-bound concentration at 37 °C ([14]; 6 h incubation, input concentration 50 μM): 6.6 nmol/million HCT116 cells; disruption of full-length β-catenin/full-length BCL9 PPI [15]: dose-dependently disrupt; disruption of β-catenin/BCL9 PPI in cells [16]: inhibited the β-catenin/BCL9 PPI in a dose-dependent manner |
| Cl.Cl.O=C(Nc1ccc(O[C@@H]2CCNC2)c(-c2cccc(-c3nn[nH]n3)c2)c1)c1ccc(O[C@H]2CCNC2)c(-c2ccc3ccsc3c2)c1 [Compound 30, (R)-3-((5-(3-(Benzo[b]thiophen-6-yl)-4-(((S)-pyrrolidin-1-ium-3-yl)oxy)benzamido)-3′-(2H-tetrazol-5-yl)-[1,1′-biphenyl]-2-yl)oxy)-pyrrolidin-1-ium Chloride] |  |  |  |  |  | comparable with that of 1 | > 915 µM | >570 fold | specific for the Wnt/β-catenin signaling pathway |  |
| β-catenin (from UniProt P35222) |  |  |  |  |  |  |  |  |  | Kd [17]: 0.47 µM |
